The species named for test [1] is Cavia porcellus. In words: Compound was tested in vitro for ionotropic activity on isolated atria preparations of guinea pig. Type of test: functional.
The species entered for test [2] is Cavia porcellus. Kind of test: Percent inhibition of [Ca2+] induced contraction on K+ depolarized guinea pig aortic strips at […] concentration. The format is functional, Aorta. In short, it runs like this: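 Guinea pig aortic strips were depolarized with K+, and contraction was induced with Ca2+. Percent inhibition of that contraction was measured with the test agent at 5·10^-4 M. Results are given as means ± SEM, n = 5-6.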

The species entered for test [3] is Cavia porcellus. In words: Compound was tested in vitro for chronotropic activity on isolated atria preparations of guinea pig. The format is functional.
Test [4] is filed under the species Cavia porcellus. In words: Compound was tested in vitro for ionotropic activity on isolated atria preparations of guinea pig at 10E-6 M concentration. The format is functional.
The species named for test [5] is Cavia porcellus. Kind of test: Compound was tested in vitro for chronotropic activity on isolated atria preparations of guinea pig at 10E-6 M concentration. The format is functional. In outline: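 Chronotropic effect was measured on spontaneously beating isolated guinea pig right atria, with the test agent at 10^-6 M.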

`COc1ccc(CCN(C)[C@H]2CC[C@](C#N)(c3ccc(OC)c(OC)c3)CC2)cc1OC` returned a Negative ionotropic activity in test [1] of 52%. The “Ca2+ antagonistic activity” value in test [2] is 59%. In test [3], this compound had a Negative chronotropic activity of 65%.
The matching figures for `COc1ccc(CCN(C)[C@H]2CC[C@@](C#N)(c3ccc(OC)c(OC)c3)CC2)cc1OC`: 56%, 66% and 67%.
Regarding `COc1ccc(CCN(C)CCCC(C#N)(c2ccc(OC)c(OC)c2)C(C)C)cc1OC` (centres undefined) [VERAPAMIL], the “Ca2+ antagonistic activity” value in test [2] is given as 79%. This compound gave a Negative ionotropic activity in test [4] of 60%. Also, the Negative chronotropic activity in test [5] is recorded as 94%.

(Values after ChEMBL document CHEMBL1125589, “Verapamil analogues with restricted molecular flexibility” (1991).)
